Results on one molecule are retold here after ChEMBL document CHEMBL4732121, “Imidazo[1,2-a]quinoxalines for melanoma treatment with original mechanism of action” (Eur J Med Chem, 2021).

Calls of active or inactive are those of the source. The rule behind the calls is not given here.

Series [1] in a line: Cytotoxicity against human PBMC cells assessed as reduction in cell viability at 0.2 mM measured after 96 hrs by MTT assay. The format is cell-based. Particulars: 200 µM. A general note: Tetrazolium assays rely on reduction of a dye to a coloured formazan, in cell work by metabolically active cells.
For series [2], the system named is A-375. As to the kind of experiment: Antitumor activity against human A-375 cells xenografted in Balb/c nude mouse assessed as change in tumor inflammation at 25 mg/kg, ip administered 3 times a week for 3 weeks measured post last dose by trichrome staining based histopathological analysis. The format is functional, organism-based. The method, boiled down:
(§1)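 Balb/c nude mice given 10×10^6 A375 cells in PBS subcutaneously in the right flank under isoflurane. Groups of 6-12 allocated on Day 14 at 110-130 mm^3 mean tumor volume; dosed ip for three weeks. Drug in DMSO/Tween 80 (1:1) diluted with saline; vehicle DMSO/Tween 80/saline (1:1:8). Tumors fixed in buffered 3.7% formalin and read blind by a veterinary pathologist after mid-sagittal section.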

Series [3] can be described thus: Toxicity in Balb/c nude mouse xenografted with human A-375 cells assessed as effect on spleen pathology at 75 mg/kg, ip administered 3 times a week during first week and twice a week for 2 week measured post last dose by pathological analysis. The class given is organism-based. As to conditions: in vivo, 504 h, time 3 weeks. In outline:
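Balb/c nude mice inoculated s.c. in right flank with 10×10^6 A375 cells in PBS under isoflurane; dosing started once mean tumor volume reached 110-130 mm3, groups allocated Day 14. IP dosing for three weeks; vehicle DMSO/Tween 80 (vol/vol) plus injectable saline (8 vol), solutions made daily. Body weight followed during treatment; gross pathology at study termination; n = 4 mice per group reported.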
A general note: A xenograft is tissue or cells of one species grown in another, often human tumour cells in immunodeficient mice.

Series [4] in a line: Toxicity in Balb/c nude mouse xenografted with human A-375 cells assessed as pathological changes at 30 mg/kg, ip administered 5 times a week for 3 weeks measured post last dose by histopathological analysis. The class given is organism-based. Particulars: in vivo, 504 h.
Series [5] has as its system A-375. Put plainly: Antitumor activity against human A-375 cells xenografted in Balb/c nude mouse assessed as reduction in cell invasion at 75 mg/kg, ip administered 3 times a week during first week and twice a week for next 2 weeks measured post last dose. The format is functional, organism-based. Particulars: time 3.0 weeks. The method, boiled down:
as §1

The test system of series [6] is A-375. Put plainly: Antitumor activity against human A-375 cells xenografted in Balb/c nude mouse assessed as reduction in cell invasion at 30 mg/kg, ip administered 5 times a week for 3 weeks measured post last dose. The format is functional, organism-based. In outline: as §1
Series [7] has as its system A-375. As to the kind of experiment: Antitumor activity against human A-375 cells xenografted in Balb/c nude mouse assessed as reduction in mitotic index at 75 mg/kg, ip administered 3 times a week during first week and twice a week for next 2 weeks measured post last dose. The class given is functional, organism-based. Particulars: time 3.0 weeks. In outline:
as §1

The test system of series [8] is A-375. Put plainly: Antitumor activity against human A-375 cells xenografted in Balb/c nude mouse assessed as reduction in tumor weight at 75 mg/kg, ip administered 3 times a week during first week and twice a week for next 2 weeks measured post last dose. The class given is functional, organism-based. As to conditions: time 3.0 weeks. The method, boiled down: as §1

In series [9] the test system is A-375. As to the kind of experiment: Antitumor activity against human A-375 cells xenografted in ip dosed Balb/c nude mouse assessed as reduction in tumor weight administered 3 times a week for 3 weeks measured post last dose. The class given is functional, organism-based. Particulars: dose 25-75 mg/kg.
For series [10], the system named is A-375. Put plainly: Antitumor activity against human A-375 cells xenografted in Balb/c nude mouse assessed as change in tumor stroma at 30 mg/kg, ip administered 5 times a week for 3 weeks measured post last dose by trichrome staining based histopathological analysis. The class given is functional, organism-based. The method, boiled down: as §1
For series [11], the system named is A-375. As to the kind of experiment: Antitumor activity against human A-375 cells xenografted in Balb/c nude mouse assessed as change in tumor stroma at 25 mg/kg, ip administered 3 times a week for 3 weeks measured post last dose by trichrome staining based histopathological analysis. The format is functional, organism-based. In outline:
as §1

The test system of series [12] is A-375. As to the kind of experiment: Antitumor activity against human A-375 cells xenografted in ip dosed Balb/c nude mouse assessed as reduction in tumor size administered 3 times a week for 3 weeks by caliper method. The format is functional, organism-based. As to conditions: dose 25-75 mg/kg.

Regarding `CNc1nc2ccccc2n2c(-c3ccc(O)c(O)c3)cnc12`, the Activity result is “Non-Toxic” in [1]; “Toxic” in series [3]; “Non-Toxic” in [4]; “Dose-dependent effect” in the series with A-375 [9]; “Dose-dependent effect” in the series with A-375 [12]. Besides, the outcome with A-375 [2], in the series with A-375 [10] and with A-375 [11] was inactive. Further, the result in the series with A-375 [5], with A-375 [6], with A-375 [7] and in the series on A-375 [8] was Active.
